Measurements reported in ChEMBL document CHEMBL1137907, “Anticancer activity of 3-O-acyl and alkyl-(-)-epicatechin derivatives” (Bioorg Med Chem Lett, 2004).

How the values were obtained:
U373 MG = assay: In vitro inhibitory concentration against U373MG cell line in MTT assay was determined after 3 days incubation; assay type: functional, cell-based, U-373MG ATCC; conditions: Homo sapiens, 72 h
How it was run: (§1)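 MTT viability read-out in 96-well format, per Mosmann's method. Values are means of three experiments.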

SK-OV-3 = assay: In vitro inhibitory concentration against SKOV3 cell line in MTT assay was determined after 3 days incubation; assay type: functional, cell-based; conditions: Homo sapiens, SK-OV-3, 72 h; how it was run: as §1
PC-3 = assay: In vitro inhibitory concentration against PC-3 cell line in MTT assay was determined after 3 days incubation; assay type: functional, cell-based; conditions: Homo sapiens, PC-3, 72 h; how it was run: as §1

SMILES	IC50 (SK-OV-3) [µM]	IC50 (PC-3) [µM]	IC50 (U373 MG) [µM]
COc1cc(C(=O)O[C@@H]2Cc3c(O)cc(O)cc3O[C@@H]2c2ccc(O)c(O)c2)cc(OC)c1OC	50.1	51.3	57.2
COc1cc(CO[C@@H]2Cc3c(O)cc(O)cc3O[C@@H]2c2ccc(O)c(O)c2)cc(OC)c1OC	38.2	32.5	29.8
Oc1cc(O)c2c(c1)O[C@H](c1ccc(O)c(O)c1)[C@H](O)C2 [(-)-EPICATECHIN]	> 500	> 500	> 500

Further lines, with some results ahead:

IC50 (SK-OV-3) [µM]	IC50 (PC-3) [µM]	SMILES	IC50 (U373 MG) [µM]
78.2	58.7	O=C(O[C@@H]1Cc2c(O)cc(O)cc2O[C@@H]1c1ccc(O)c(O)c1)c1cc(F)cc(F)c1	64.5
61	71.9	O=C(O[C@@H]1Cc2c(O)cc(O)cc2O[C@@H]1c1ccc(O)c(O)c1)c1cc(F)c(F)c(F)c1	59.2
47.3	45.2	O=C(O[C@@H]1Cc2c(O)cc(O)cc2O[C@@H]1c1ccc(O)c(O)c1)c1ccc(OC(F)(F)F)cc1	50.3
185	168	O=C(O[C@@H]1Cc2c(O)cc(O)cc2O[C@@H]1c1ccc(O)c(O)c1)c1cc(O)c(O)c(O)c1 [EPICATECHIN GALLATE]	157
